Assay outcomes from PubChem.
This is a sample that favours compounds with a hit; in the whole collection about 3% have one here.
UBC13 inh: human UBC13 polyubiquitination inhibition | P61088 | UBC13 polyubiquitin chain formation, TR-FRET | inhibition, % at 20 µM | 330,000 tested, 0.47% active | AID 485273; in the data active = inhibition above about 45%, passing the limit was not always enough
Apaf1 inhib: blocks human Apaf-1 apoptosome activity | O14727 | 330,000 tested, 0.71% active | reconstituted apoptosome caspase-3 activity, DEVD-Rh110 fluorescence | inhibition, % at 20 µM | AID 489030; active = inhibition of at least 40% at 20 µM;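 also: plate controls were DMSO wells for no effect and DEVD-CHO caspase inhibitor wells for full effect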
Target sequence (O14727 whole entry, looked up): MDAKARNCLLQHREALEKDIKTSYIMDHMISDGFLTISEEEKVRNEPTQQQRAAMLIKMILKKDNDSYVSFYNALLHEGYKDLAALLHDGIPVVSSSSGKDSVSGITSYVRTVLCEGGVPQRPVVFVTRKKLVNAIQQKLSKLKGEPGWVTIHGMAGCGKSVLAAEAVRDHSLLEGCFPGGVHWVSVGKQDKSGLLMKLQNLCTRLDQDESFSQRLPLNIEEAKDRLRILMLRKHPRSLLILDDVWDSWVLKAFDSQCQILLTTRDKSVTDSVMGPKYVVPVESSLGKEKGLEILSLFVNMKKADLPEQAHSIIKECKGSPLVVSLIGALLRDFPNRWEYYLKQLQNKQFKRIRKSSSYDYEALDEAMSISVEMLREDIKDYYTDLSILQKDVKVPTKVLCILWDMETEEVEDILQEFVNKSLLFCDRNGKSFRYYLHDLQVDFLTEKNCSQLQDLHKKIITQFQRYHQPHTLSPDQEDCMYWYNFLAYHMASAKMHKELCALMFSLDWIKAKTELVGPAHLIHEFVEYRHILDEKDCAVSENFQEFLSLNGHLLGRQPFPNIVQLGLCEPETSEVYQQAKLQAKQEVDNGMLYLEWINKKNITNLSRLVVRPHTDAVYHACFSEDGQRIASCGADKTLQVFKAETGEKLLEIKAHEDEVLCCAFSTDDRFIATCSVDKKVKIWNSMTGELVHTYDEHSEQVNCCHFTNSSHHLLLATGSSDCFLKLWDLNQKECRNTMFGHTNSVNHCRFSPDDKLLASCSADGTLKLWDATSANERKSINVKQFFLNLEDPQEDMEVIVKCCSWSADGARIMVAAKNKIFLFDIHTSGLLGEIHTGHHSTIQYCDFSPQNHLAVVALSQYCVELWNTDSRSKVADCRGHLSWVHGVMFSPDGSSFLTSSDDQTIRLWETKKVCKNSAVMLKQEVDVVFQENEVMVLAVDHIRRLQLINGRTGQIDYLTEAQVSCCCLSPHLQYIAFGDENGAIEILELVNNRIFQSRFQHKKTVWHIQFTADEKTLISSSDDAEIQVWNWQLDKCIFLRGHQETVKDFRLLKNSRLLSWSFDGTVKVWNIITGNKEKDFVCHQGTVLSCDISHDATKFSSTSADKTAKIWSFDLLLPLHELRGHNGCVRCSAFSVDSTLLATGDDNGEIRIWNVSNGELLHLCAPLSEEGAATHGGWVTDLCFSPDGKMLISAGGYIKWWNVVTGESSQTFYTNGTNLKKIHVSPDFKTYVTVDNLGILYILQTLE
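Material: biochemical Apaf-1 apoptosome reconstitution. Medium: Hepes buffer, pH 7.5. Also added: cytochrome c activation, bis-DEVD rhodamine 110 substrate. Timing: 30 min compound preincubation, 50 min activation, room temperature. Measured by: rhodamine 110 fluorescence at Ex 480/Em 540 nm.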
Granule exo inh: lytic granule exocytosis inhibition; TALL-104 LAMP-1 surface exposure, flow cytometry; cells stimulated with thapsigargin and PMA; inhibition, % at 10 µM; 360,000 tested, 0.66% active;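 active = inhibition above about 55%, limit read from the data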
MPTP block: permeability transition pore inhibition. 360,000 tested, 1.4% active. isolated mouse mitochondria, Ca2+ swelling absorbance, 30 min. inhibition, % at 10 µM;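 active = inhibition of 50% or more, scaled per plate between neutral and stimulator controls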;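 also: 0% = DMSO wells given calcium and 100% = 1 mM EGTA wells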
MIN6 prolif: MIN6 beta-cell proliferation induction; MIN6 cells proliferation, ATPlite luminescence, 48 h; cells starved in 0.2% serum; 100% = growth in 10% serum; proliferation, % at 10 µM; 330,000 tested, 0.29% active;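 active = compounds whose signal lies at least 3.5 SD above the mean of all wells on their plate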;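 also: 0% = DMSO-treated cells in low-serum medium and 100% = 10% serum control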
hiPSC survival: increases survival of single human iPS cells | hiPSC single-cell survival, ATPlite luminescence; 100% = ROCK inhibitor wells, 0% = DMSO | survival enhancement, % at 20 µM | 360,000 tested, 0.044% active | AID 602274; in the data active = survival enhancement above about 18%;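 also: cells exposed to compounds for 16 hours before the ATP read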
Apaf-1 inh conf2: Apaf-1 inhibition, single-dose confirmed. 1,800 tested, 25% active. reconstituted apoptosome, caspase-3 DEVD-Rh110 fluorescence. AID 504614. shares compounds with Apaf1 inhib. inhibition, % at 20 µM;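 active = mean inhibition of at least 40% at 20 µM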;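 also: plate controls were DMSO wells for no effect and DEVD-CHO caspase inhibitor control wells for full effect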
Rh110 interf inh: Rh110 signal interference in Apaf-1 inhibitor counter-screen; shares compounds with Apaf1 inhib; Rh110 fluorescence interference, quenched caspase reaction; activation (fluorescence interference), % at 20 µM; 1,800 tested, under 10 active; AID 504615;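 active = signal rise of 40% or more at 20 µM, treated as a fluorescence artifact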
Fluor interf inh: Apaf-1 inhibitor counter-screen fluorescence artifact | shares compounds with Apaf1 inhib | 460 tested, under 10 active | AID 588538 | IC50, µM | fluorescence interference counterscreen, Apaf-1 assay format; call rule not given here
MPTP counter: Rhodamine 123 counter-screen of mitochondrial pore hits. AID 624504. shares compounds with MPTP block. 5,000 tested, 78% active. inhibition, % at 10 µM. isolated mitochondria, membrane potential, Rhodamine 123 fluorescence; in the data active = inhibition above about 22%;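 also: 0% = DMSO vehicle and 100% = positive control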
MPTP abs DR: MPTP inhibition, dose response swelling confirmation; isolated mitochondria swelling, absorbance; shares compounds with MPTP block; 780 tested, 58% active; AID 651561; IC50, µM; in the data active = IC50 below about 20 µM
MPTP counter DR: active in counter-screen for permeability transition pore inhibitors; shares compounds with MPTP block; 780 tested, 49% active; IC50, µM; isolated mitochondria counterscreen, fluorescence read-out; in the data active = IC50 below about 80 µM
* marks the source's active call; other numbers are inactive results; . = not tested or not shown; ! = repeats disagree.

SMILES | UBC13 inh | Apaf1 inhib | Granule exo inh | MPTP block | MIN6 prolif | hiPSC survival | Apaf-1 inh conf2 | Rh110 interf inh | Fluor interf inh | MPTP counter | others
Cc1ccc(Sc2ccc(NC(=O)CCl)cc2)cc1C | 6 | 11 | -4 | 52* | -6 | -6 | . | . | . | 21*
COCCN(C(=O)CSc1nc(N)cc(=O)[nH]1)c1c(N)n(Cc2ccccc2)c(=O)[nH]c1=O | 0 | 45* | -1 | -1 | -1 | -1 | 2 | 4 | . | .
COC(=O)c1scc(C)c1NC(=O)c1ccc(Cl)cc1 | 2 | 1 | 0 | 0 | -2 | 0 | . | . | . | .
CCc1cc2cc(C)cc(C)c2nc1SCC(=O)N1CCN(C(=O)c2ccco2)CC1 | 12 | 25 | 4 | 64* | -4 | 2 | . | . | . | 30*
N#CC1(Nc2ccc(S(N)(=O)=O)cc2)CCCC1 | . | . | 3 | -2 | . | 0 | . | . | . | .
C#CCOCCOCCOCCNc1nc(N2CCOCC2)nc(N2CCN(C(=O)CCCCCCCCCCNC(=O)[C@H](CO)n3cc(CCCSC)nn3)CC2)n1 | 2 | 25 | -5 | -3 | -6 | 0 | . | . | . | .
COc1ccc(NC(=O)CCn2c(=S)[nH]c3ccccc3c2=O)cc1 | 1 | 86* | -4 | 0 | -1 | 0 | 7 | 5 | . | .
COc1ccc(-c2cc(=O)n(-c3ccc([N+](=O)[O-])cc3)[nH]2)cc1 | -38 | 65* | 4 | 97* | 0 | 0 | 14 | 4 | . | 71*
Cc1ccc(C(NC(=O)c2cccc(S(=O)(=O)N3CCN(C)CC3)c2)c2ccccc2)cc1 (configuration not stated) | 18 | 27 | 0 | -2 | -4 | 0 | . | . | . | .
O=C1c2ccccc2C(=O)N1CC(=O)N1c2ccccc2CCc2ccccc21 | 2 | -8 | -2 | -2 | -1 | -2 | . | . | . | .
CN(C(=S)Nc1ccc(SC(F)F)cc1)c1ccc(O)cc1 | 10 | 70* | 14 | 97* | 0 | -1 | 5 | 2 | . | 82*
O=C(CN1C(=O)NC(Cc2c[nH]c3ccccc23)C1=O)Nc1ccc(Br)cc1F (configuration not stated) | 8 | 2 | 4 | -1 | -6 | 0 | . | . | . | .
CCc1ccc(C2CC3C(CN2S(=O)(=O)c2ccc(C)cc2)[C@@H](O)C[C@@H](c2ccc(CC)cc2)N3S(=O)(=O)c2ccc(C)cc2)cc1 (some centres not stated) | . | . | 0 | 0 | . | . | . | . | . | .
COc1ccc(NC(=S)Nc2ccc3nsnc3c2)cc1 | -48 | 97* | 18 | 60* | -4 | -3 | 97* | 16 | >100 | 78*
N#C/C(=C/c1cn(-c2ccccc2)nc1-c1cccc(OCc2ccc(F)cc2)c1)C(=O)NCCCn1ccnc1 | -14 | 44* | 38 | 54* | -5 | 2 | 26 | 9 | . | -8 | MPTP abs DR=>100;MPTP counter DR=>80
CCOC(=O)c1ccc(-n2[nH]c(-c3ccccc3)cc2=O)cc1 | -19 | 43* | 3 | 88* | -6 | -1 | 25 | 1 | . | 79*
COc1ccccc1NC(=O)C(CC(C)C)NC(=O)C1CCCCC1 (configuration not stated) | 23 | 0 | -4 | -1 | 3 | 2 | . | . | . | .
Cc1ccc(NC(=O)Nc2nnc(Cc3ccc([N+](=O)[O-])cc3)s2)cc1 | -12 | -11 | -6 | 34 | 0 | 0 | . | . | . | .
CC1=NN(c2ccc(Br)cc2)C(=O)/C1=C/c1cccs1 | -24 | 96* | 2 | -4 | -7 | 4 | 19 | 0 | . | .
Cc1[nH]n(-c2ccccc2)c(=O)c1C(c1cccc([N+](=O)[O-])c1O)c1c(C)[nH]n(-c2ccccc2)c1=O | -60 | 88* | 3 | 103* | -3 | 1 | 27 | 4 | . | 65*
